Test results as given in ChEMBL document CHEMBL4706575, “Nonpeptidic quinazolinone derivatives as dual nucleotide-binding oligomerization domain-like receptor 1/2 antagonists for adjuvant cancer chemotherapy” (Eur J Med Chem, 2020).
Active and inactive are the calls of the source. The rule behind the calls is not given here.

Legend:
[1] = molecular target: T1, Nucleotide-binding oligomerization domain-containing protein 1 (Homo sapiens) (UniProt Q9Y239); assay: Antagonist activity at NOD1 in HEK-Blue hNOD1 cells assessed as inhibition of C12-iE-DAP-induced NFkappaB activation-mediated SEAP release at 5 uM preincubated for 3 hrs followed by C12-iE-DAP addition and measured after 20 hrs by spectrophotometric method relative to control; assay type: cell-based; conditions: filed as antagonist, time 23.0 hrs
T1 sequence (whole entry): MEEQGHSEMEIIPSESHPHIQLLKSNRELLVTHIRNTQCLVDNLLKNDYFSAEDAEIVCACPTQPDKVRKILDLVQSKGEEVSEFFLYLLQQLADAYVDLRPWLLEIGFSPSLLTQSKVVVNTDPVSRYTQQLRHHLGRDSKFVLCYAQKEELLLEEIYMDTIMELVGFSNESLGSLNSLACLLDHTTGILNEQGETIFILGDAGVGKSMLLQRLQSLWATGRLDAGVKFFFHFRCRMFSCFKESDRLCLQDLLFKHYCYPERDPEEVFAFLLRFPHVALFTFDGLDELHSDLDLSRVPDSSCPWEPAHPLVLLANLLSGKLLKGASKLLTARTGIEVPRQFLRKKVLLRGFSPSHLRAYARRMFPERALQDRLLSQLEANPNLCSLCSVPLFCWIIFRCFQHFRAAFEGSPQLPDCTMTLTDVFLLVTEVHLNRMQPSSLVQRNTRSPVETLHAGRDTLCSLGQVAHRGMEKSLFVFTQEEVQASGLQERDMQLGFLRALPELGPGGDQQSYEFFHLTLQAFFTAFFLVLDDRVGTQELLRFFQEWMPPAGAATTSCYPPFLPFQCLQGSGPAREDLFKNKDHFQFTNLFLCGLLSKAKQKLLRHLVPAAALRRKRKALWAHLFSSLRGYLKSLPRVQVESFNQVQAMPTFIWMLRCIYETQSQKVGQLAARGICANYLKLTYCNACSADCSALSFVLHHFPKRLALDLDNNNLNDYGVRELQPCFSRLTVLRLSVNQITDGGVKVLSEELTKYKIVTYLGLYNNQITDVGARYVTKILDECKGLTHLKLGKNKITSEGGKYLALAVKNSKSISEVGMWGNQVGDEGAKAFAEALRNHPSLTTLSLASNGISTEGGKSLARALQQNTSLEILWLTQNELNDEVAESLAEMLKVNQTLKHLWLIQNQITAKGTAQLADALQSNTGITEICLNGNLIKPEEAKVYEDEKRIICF

[2] = system: B16-F10; assay: Potentiation of paclitaxel-induced antitumor activity against mouse B16-F10 cells implanted in C57BL/6 mouse assessed as tumor growth inhibition at 50 mg/kg, iv administered every other day for 15 days measured 24 hrs post last dose (reference value: 64.07%); assay type: functional; conditions: 384 h, time 16 day, read-out: TGI
[3] = Half life in mouse liver microsomes at 1.25 uM preincubated for 5 mins followed by NADPH generating system addition and measured for 120 mins by LC-MS/MS analysis; assay type: ADME, Microsome
In short: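 Mouse liver microsomes (1.25 mg/mL protein) in 100 mM phosphate pH 7.4 with 1.25 µM compound, preincubated 5 min at 37 °C. Reaction started with NADPH-generating system (1 mM NADP, 10 mM MgCl2, 10 mM G6P, 0.5 U/mL G6PDH). Sampled at 0–120 min, quenched with MeOH/ACN 1:1, analysed by LC-MS/MS.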

[4] = molecular target: T2, Nucleotide-binding oligomerization domain-containing protein 2 (Homo sapiens, UniProt Q9HC29); assay: Antagonist activity at NOD2 in HEK-Blue hNOD2 cells assessed as inhibition of MDP-induced NFkappaB activation-mediated SEAP release preincubated for 3 hrs followed by MDP addition and measured after 20 hrs by spectrophotometric method; assay type: cell-based
In short: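 HEK-Blue hNOD2 cells preincubated 3 h with a range of concentrations, then MDP 100 ng/mL for 20 h. SEAP quantified. SRB assay run to exclude cytotoxicity. IC50 by nonlinear semi-logarithmic fit, mean ± SD, n = 3.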

[5] = molecular target: T1, Nucleotide-binding oligomerization domain-containing protein 1 (Homo sapiens); assay: Antagonist activity at NOD1 in human THP-1 cells assessed as inhibition of C12-iE-DAP-induced IL8 mRNA expression preincubated for 1 hr followed by C12-iE-DAP addition and measured after 90 mins by qRT-PCR analysis; assay type: cell-based; conditions: filed as antagonist, dose 1-10 µM, time 150.0 min
In short: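 THP-1 cells in RPMI-1640 with 10% FBS, treated with compound (1.0 or 10 µM) or vehicle for 1 h. Then stimulated 90 min with C12-iE-DAP 500 ng/mL (NOD1) or MDP (NOD2). IL-6, TNF-α and IL-8 mRNA measured by qRT-PCR. Mean ± SD, n = 6, two-tailed t-test.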

[6] = molecular target: T1, Nucleotide-binding oligomerization domain-containing protein 1 (Homo sapiens); assay: Antagonist activity at NOD1 in human THP-1 cells assessed as inhibition of C12-iE-DAP-induced increase in p65 phosphorylation at 1 to 10 uM preincubated for 1 hr followed by C12-iE-DAP addition and measured after 30 mins by Western blot analysis; assay type: cell-based; conditions: filed as antagonist, dose 1-10 µM, time 1.5 hrs
In short: (§1)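 Serum-starved THP-1 cells pretreated with compound (1.0 or 10 µM) or without for 1 h. Then C12-iE-DAP 500 ng/mL (NOD1) or MDP (NOD2) for 30 min. Lysed in cold whole-cell buffer. Western blot for IκBα and for total and phospho RIP2, IKKα/β, p65, JNK, p38 and ERK1/2. β-actin as loading control.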

[7] = molecular target: T1, Nucleotide-binding oligomerization domain-containing protein 1 (Homo sapiens); assay: Antagonist activity at NOD1 in human THP-1 cells assessed as inhibition of C12-iE-DAP-induced increase in IKKalpha/beta phosphorylation at 1 to 10 uM preincubated for 1 hr followed by C12-iE-DAP addition and measured after 30 mins by Western blot analysis; assay type: cell-based; conditions: filed as antagonist, dose 1-10 µM, time 1.5 hrs; in short: as §1
[8] = molecular target: T2, Nucleotide-binding oligomerization domain-containing protein 2; assay: Antagonist activity at NOD2 in human THP-1 cells assessed as inhibition of MDP-induced IkappaBalpha degradation preincubated for 1 hr followed by MDP addition and measured after 30 mins by Western blot analysis; assay type: cell-based; conditions: filed as antagonist, dose 1-10 µM, time 1.5 hrs; in short: as §1
[9] = molecular target: T2, Nucleotide-binding oligomerization domain-containing protein 2; assay: Antagonist activity at NOD2 in human THP-1 cells assessed as inhibition of MDP-induced increase in RIP2 phosphorylation preincubated for 1 hr followed by MDP addition and measured after 30 mins by Western blot analysis; assay type: cell-based; conditions: filed as antagonist, dose 1-10 µM, time 1.5 hrs; in short: as §1
[10] = molecular target: T1, Nucleotide-binding oligomerization domain-containing protein 1 (Homo sapiens); assay: Antagonist activity at NOD1 in human THP-1 cells assessed as inhibition of C12-iE-DAP-induced increase in p38 phosphorylation at 1 to 10 uM preincubated for 1 hr followed by C12-iE-DAP addition and measured after 30 mins by Western blot analysis; assay type: cell-based; conditions: filed as antagonist, dose 1-10 µM, time 1.5 hrs; in short: as §1
[11] = molecular target: T1, Nucleotide-binding oligomerization domain-containing protein 1 (Homo sapiens); assay: Antagonist activity at NOD1 in human THP-1 cells assessed as inhibition of C12-iE-DAP-induced increase in JNK phosphorylation at 1 to 10 uM preincubated for 1 hr followed by C12-iE-DAP addition and measured after 30 mins by Western blot analysis; assay type: cell-based; conditions: filed as antagonist, dose 1-10 µM, time 1.5 hrs; in short: as §1
[12] = molecular target: T2, Nucleotide-binding oligomerization domain-containing protein 2; assay: Antagonist activity at NOD2 in human THP-1 cells assessed as inhibition of MDP-induced increase in JNK phosphorylation preincubated for 1 hr followed by MDP addition and measured after 30 mins by Western blot analysis; assay type: cell-based; conditions: filed as antagonist, dose 1-10 µM, time 1.5 hrs; in short: as §1
[13] = molecular target: T2, Nucleotide-binding oligomerization domain-containing protein 2; assay: Antagonist activity at NOD2 in human THP-1 cells assessed as inhibition of MDP-induced increase in p65 phosphorylation preincubated for 1 hr followed by MDP addition and measured after 30 mins by Western blot analysis; assay type: cell-based; conditions: filed as antagonist, dose 1-10 µM, time 1.5 hrs; in short: as §1

T2 sequence (Q9HC29 whole entry, the tested form may be a part): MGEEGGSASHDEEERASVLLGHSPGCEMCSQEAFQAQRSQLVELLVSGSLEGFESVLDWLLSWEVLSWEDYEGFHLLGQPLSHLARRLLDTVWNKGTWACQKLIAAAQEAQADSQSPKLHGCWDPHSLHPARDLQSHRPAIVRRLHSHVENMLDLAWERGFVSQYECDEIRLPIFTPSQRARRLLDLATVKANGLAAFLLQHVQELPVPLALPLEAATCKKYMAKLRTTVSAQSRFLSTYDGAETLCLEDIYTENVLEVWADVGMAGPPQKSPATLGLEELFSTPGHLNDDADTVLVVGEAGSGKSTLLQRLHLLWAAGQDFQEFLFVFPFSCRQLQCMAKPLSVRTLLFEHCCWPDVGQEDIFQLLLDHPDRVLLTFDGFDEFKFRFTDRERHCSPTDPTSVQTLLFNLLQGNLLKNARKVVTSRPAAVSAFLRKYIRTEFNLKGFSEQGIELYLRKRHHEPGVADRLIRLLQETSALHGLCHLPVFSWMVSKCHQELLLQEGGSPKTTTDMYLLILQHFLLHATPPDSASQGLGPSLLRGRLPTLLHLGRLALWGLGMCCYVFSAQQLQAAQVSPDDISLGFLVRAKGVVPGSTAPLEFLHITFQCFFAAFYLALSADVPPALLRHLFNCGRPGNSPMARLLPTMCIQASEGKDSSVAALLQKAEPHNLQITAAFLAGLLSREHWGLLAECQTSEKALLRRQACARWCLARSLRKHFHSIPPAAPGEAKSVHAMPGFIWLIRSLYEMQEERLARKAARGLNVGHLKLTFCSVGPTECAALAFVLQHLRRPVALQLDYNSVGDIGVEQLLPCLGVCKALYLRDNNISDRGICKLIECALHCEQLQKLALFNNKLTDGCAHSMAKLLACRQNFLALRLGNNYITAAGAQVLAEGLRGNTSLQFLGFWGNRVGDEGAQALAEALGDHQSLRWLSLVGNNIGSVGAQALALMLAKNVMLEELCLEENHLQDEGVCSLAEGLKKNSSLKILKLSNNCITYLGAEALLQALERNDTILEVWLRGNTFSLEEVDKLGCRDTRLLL

With `O=C(NCCCOc1ccc(C(F)(F)F)cc1)c1cc2ncn(CC(=O)N3CCCC(F)(F)C3)c(=O)c2cc1-c1cccc(Cl)c1` the inhibition [1] was 91.4%, the inhibition in vivo at 50 mg/kg [2] was 85.5% and the half-life at 1.25 µM [3] was 1.13 h. For the same compound, the IC50 [4] was 770 nM, the inhibition ([4]; filed as antagonist, time 23.0 hrs) was “Dose-dependent effect” and the inhibition [5] was “Dose-dependent effect”. For the same compound, the inhibition [6] was “Active”, the inhibition [7] was “Active” and the inhibition [8] was “Dose-dependent effect”. For the same compound, the inhibition [9] was “Dose-dependent effect”, the inhibition [10] was “Active” and the inhibition [11] was “Active”. For the same compound, the inhibition [12] was “Dose-dependent effect” and the inhibition [13] was “Dose-dependent effect”.
